Converted amounts (≈) assume the structure as drawn.
Legend:
Escherichia coli = assay: Antibacterial activity against Escherichia coli EMBLC-1 by microplate assay; type: functional
Staphylococcus aureus = assay: Antibacterial activity against Staphylococcus aureus EMBLC-2 by microplate assay; type: functional
Aeromonas hydrophila = assay: Antibacterial activity against Aeromonas hydrophila QDIO-1 by microplate assay; type: functional
Edwardsiella tarda = assay: Antibacterial activity against Edwardsiella tarda QDIO-2 by microplate assay; type: functional
Micrococcus luteus = assay: Antibacterial activity against Micrococcus luteus QDIO-3 by microplate assay; type: functional
Pseudomonas aeruginosa = assay: Antibacterial activity against Pseudomonas aeruginosa QDIO-4 by microplate assay; type: functional
Vibrio alginolyticus = assay: Antibacterial activity against Vibrio alginolyticus QDIO-5 by microplate assay; type: functional
Vibrio anguillarum = assay: Antibacterial activity against Vibrio anguillarum QDIO-6 by microplate assay; type: functional
Vibrio harveyi = assay: Antibacterial activity against Vibrio harveyi QDIO-7 by microplate assay; type: functional
Vibrio parahaemolyticus = assay: Antibacterial activity against Vibrio parahaemolyticus QDIO-8 by microplate assay; type: functional
Alternaria brassicae = assay: Antifungal activity against Alternaria brassicae QDAU-1 by microplate assay; type: functional
Procedure, shortened: (§1)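 Phytopathogenic fungal strains came from a research group at Qingdao Agricultural University and are kept at the Key Laboratory of Experimental Marine Biology, Institute of Oceanology, CAS. Tested by microplate assay with amphotericin B as the positive control.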

[1] = test system: Colletotrichum gloeosporioides; assay: Antifungal activity against Colletotrichum gloeosporioides QDAU-2 by microplate assay; type: functional; procedure, shortened: as §1
Gaeumannomyces graminis = assay: Antifungal activity against Gaeumannomyces graminis QDAU-3 by microplate assay; type: functional; procedure, shortened: as §1
[2] = Toxicity in brine shrimp; type: organism-based; settings: artemia salina, in vivo; read-out: LD50 (the source's name)

SMILES | MIC (Escherichia coli) [µg/mL] | MIC (Staphylococcus aureus) [µg/mL] | MIC (Aeromonas hydrophila) [µg/mL] | MIC (Edwardsiella tarda) [µg/mL] | MIC (Micrococcus luteus) [µg/mL] | MIC (Pseudomonas aeruginosa) [µg/mL] | MIC (Vibrio alginolyticus) [µg/mL] | MIC (Vibrio anguillarum) [µg/mL] | MIC (Vibrio harveyi) [µg/mL] | MIC (Vibrio parahaemolyticus) [µg/mL] | MIC (Alternaria brassicae) [µg/mL] | MIC [1] [µg/mL] | MIC (Gaeumannomyces graminis) [µg/mL] | LC50 [2] [µg/mL]
CC(C)CCC[C@](C)(O)c1ccc(C(=O)O)cc1O | > 32 | 32 (≈ 120 µM) | > 32 | 32 (≈ 120 µM) | > 32 | > 32 | > 32 | 32 (≈ 120 µM) | 4 (≈ 15 µM) | 4 (≈ 15 µM) | > 32 | 32 (≈ 120 µM) | 0.5 (≈ 1.88 µM) | > 10
Cc1cc(O)cc(Oc2cc(C)cc(OCc3ccc([C@@](C)(O)CCCC(C)C)c(O)c3)c2)c1 | > 32 | > 32 | > 32 | > 32 | 1 (≈ 2.15 µM) | 32 (≈ 68.9 µM) | 2 (≈ 4.3 µM) | > 32 | > 32 | > 32 | 0.5 (≈ 1.08 µM) | > 32 | 32 (≈ 68.9 µM) | > 10
CC(C)CCC[C@](C)(O)c1ccc(COC(=O)c2ccc([C@@](C)(O)CCCC(C)C)c(O)c2)cc1O | > 32 | > 32 | > 32 | 8 (≈ 16 µM) | > 32 | > 32 | > 32 | > 32 | > 32 | 32 (≈ 63.9 µM) | 32 (≈ 63.9 µM) | > 32 | > 32 | > 10
CC(C)C(O)CC[C@](C)(O)c1ccc(C(=O)O)cc1O (some centres undefined) | > 32 | 32 (≈ 113 µM) | 32 (≈ 113 µM) | > 32 | > 32 | > 32 | > 32 | > 32 | 8 (≈ 28.3 µM) | 32 (≈ 113 µM) | > 32 | > 32 | > 32 | > 10
Cc1ccc([C@@]2(C)CCC(=O)O2)c(O)c1 | 32 (≈ 155 µM) | 32 (≈ 155 µM) | > 32 | > 32 | > 32 | > 32 | > 32 | > 32 | 4 (≈ 19.4 µM) | > 32 | > 32 | 32 (≈ 155 µM) | 32 (≈ 155 µM) | > 10
C/C(=C\CCC(C)C)c1ccc(Cc2c(C)cc(Oc3cc(C)cc(O)c3)cc2O)cc1O | 32 (≈ 71.7 µM) | > 32 | > 32 | > 32 | 8 (≈ 17.9 µM) | 4 (≈ 8.96 µM) | 8 (≈ 17.9 µM) | 32 (≈ 71.7 µM) | > 32 | 32 (≈ 71.7 µM) | 32 (≈ 71.7 µM) | 32 (≈ 71.7 µM) | 32 (≈ 71.7 µM) | > 10
CC(C)(O)CCC[C@](C)(O)c1ccc(C(=O)O)cc1O | 32 (≈ 113 µM) | > 32 | 32 (≈ 113 µM) | > 32 | > 32 | > 32 | > 32 | 32 (≈ 113 µM) | > 32 | 32 (≈ 113 µM) | > 32 | > 32 | > 32 | > 10
C=C(CCCC(C)C)c1ccc(C(=O)O)cc1O | > 32 | 32 (≈ 129 µM) | > 32 | > 32 | > 32 | > 32 | > 32 | > 32 | 4 (≈ 16.1 µM) | 32 (≈ 129 µM) | > 32 | > 32 | 0.5 (≈ 2.01 µM) | > 10
C=C(C)CCC[C@](C)(O)c1ccc(C(=O)O)cc1O [11-DEHYDROSYDONIC ACID] | > 32 | 32 (≈ 121 µM) | > 32 | > 32 | 32 (≈ 121 µM) | > 32 | > 32 | > 32 | 4 (≈ 15.1 µM) | 32 (≈ 121 µM) | > 32 | 32 (≈ 121 µM) | > 32 | > 10
C[C@@H]1[C@H](O)[C@@H](C)/C=C/C=C/C=C/C=C/C=C/C=C/C=C/[C@H](O[C@@H]2O[C@H](C)[C@@H](O)[C@H](N)[C@@H]2O)C[C@@H]2O[C@](O)(C[C@@H](O)C[C@@H](O)[C@H](O)CC[C@@H](O)C[C@@H](O)CC(=O)O[C@H]1C)C[C@H](O)[C@H]2C(=O)O [AMPHOTERICIN B] | – | – | – | – | – | – | – | – | – | – | 32 (≈ 34.6 µM) | 32 (≈ 34.6 µM) | 64 (≈ 69.3 µM) | –
O=C(N[C@H](CO)[C@H](O)c1ccc([N+](=O)[O-])cc1)C(Cl)Cl [CHLORAMPHENICOL] | 4 (≈ 12.4 µM) | 0.5 (≈ 1.55 µM) | 4 (≈ 12.4 µM) | 8 (≈ 24.8 µM) | 8 (≈ 24.8 µM) | 8 (≈ 24.8 µM) | 0.5 (≈ 1.55 µM) | 0.5 (≈ 1.55 µM) | 4 (≈ 12.4 µM) | 0.5 (≈ 1.55 µM) | – | – | – | –
